To fix the notation:
B1: NELF-E aptamer (parent)
chain: CCCAACGACUGCCGAGCGAGAUUACGCUUGAGCGCCCCACUGAGGAUGCCCACGGGCGAUUGGGGCACGG

In the data set the parent is B1. As to the kind of experiment: HiTS-RAP. To be noted: with NELF-E (Drosophila). The gist of the method: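 Aptamer DNA templates carrying a T7 promoter and ter site were sequenced on an Illumina GAIIx flowcell, then transcribed in situ by T7 RNA polymerase and halted by GST-Tus (30 minutes, 37°C). Clusters were imaged after 30-minute room-temperature equilibration with NELF-E-mOrange at 0.064 to 1000 nM in HEPES binding buffer, and only the first binding curve was used. Intensities were normalised to sequencing intensity and averaged per sequence. Kd came from weighted Hill fits, keeping fits with variance below 1,000,000.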
On to CCCAACGACUGCCGAGCGAGAUUACGCUUGAGCGCCCCUGUGAGGAUGCCCACGGGCGAUUGGGGCACGG [A39U C40G], for which the Kd – broadly, the free concentration of one partner at which half of the binding sites on the other are occupied at equilibrium, for simple one-to-one binding – is 5.95 nM.
As for CCCAACGACUGCCGAGCGAGAUUACGCUUGAGCGCCCCACAGAGGAUGCCCACGGGCGAUUAGGGCACGG [U41A G62A], the figure is 102 nM; as for CCCAACGACUGCCGAGCGAGAUUACGCUUGAGCGCCCCUCUGAGGAUGCCCACGGGCGAUUGGGGCACGG [A39U], 23.5 nM.
Turning to CCCAACGACUGCCGAGCGAGAUUACGCUUGAGCGCCCCACGGAGGAUGCCCACGGGCGAUUGUGGCACGG [U41G G63U], the dissociation constant (Kd) is 11.8 nM.
As for CCCAACGACUGCCGAGCGAGAUUACGCUUGAGCGCCCCACGGAGGAUGCCCACGGGCGAUUGAGGCACGG [U41G G63A], the figure is 16.8 nM.
As for CCCAACGACUGCCGAGCGAGAUUACGCUUGAGCGCCCCACGGAGGAUGCCCUCGGGCGAUUGGGGCACGG [U41G A52U], the figure is 16.4 nM; as for CCCAACGACUGCCGAGCGAGAUUACGCUUGAGCGCCCCACGGAGGAUGCCCGCGGGCGAUUGGGGCACGG [U41G A52G], 4.52 nM; as for CCCAACGACUGCCGAGCGAGAUUACGCUUGAGCGCCCCACGGAGGAUGCCCACGGGCGACUGGGGCACGG [U41G U60C], 9.67 nM.
Regarding CCCAACGACUGCCGAGCGAGAUUACGCUUGAGCGCCCCACGGGGGAUGCCCACGGGCGAUUGGGGCACGG [U41G A43G], the Kd was found to be 8.31 nM.
As to CCCAACGACUGCCGAGCGAGAUUACGCUUGAGCGCCCCACGGUGGAUGCCCACGGGCGAUUGGGGCACGG [U41G A43U], the Kd came to 26.3 nM.
In the case of CCCAACGACUGCCGAGCGAGAUUACGCUUGAGCGCCCCACGGAGGAUGCCCACGGACGAUUGGGGCACGG [U41G G56A] it was 5.81 nM; in that of CCCAACGACUGCCGAGCGAGAUUACGCUUGAGCGCCCCACGGAGGAUGCCCACGGUCGAUUGGGGCACGG [U41G G56U], 5.56 nM; in that of CCCAACGACUGCCGAGCGAGAUUACGCUUGAGCGCCCCACGGAGGAUGCCCACGGGCGAUUGGGGUACGG [U41G C66U], 4.15 nM.
Take CCCAACGACUGCCGAGCGAGAUUACGCUUGAGCGCCCCACUGGGGAUGCCCACGGGCGGUUGGGGCACGG [A43G A59G]: the dissociation constant Kd stood at 69 nM.
In the case of CCCAACGACUGCCGAGCGAGAUUACGCUUGAGCGCCCCACGGAGAAUGCCCACGGGCGAUUGGGGCACGG [U41G G45A], the Kd came out at 53.9 nM.
As for CCCAACGACUGCCGAGCGAGAUUACGCUUGAGCGCCCCACGGAGUAUGCCCACGGGCGAUUGGGGCACGG [U41G G45U], the dissociation constant Kd was 5.07 nM.
On to CCCAACGACUGCCGAGCGAGAUUACGCUUGAGCGCCCCUCUGAGGAUGCCCGCGGGCGAUUGGGGCACGG [A39U A52G], for which the Kd stood at 15.5 nM.
In the case of CCCAACGACUGCCGAGCGAGAUUACGCUUGAGCGCCCCACUGAAGAUGCCCACGGGCGAUUGGGGCACGG [G44A] it was 42.3 nM; in that of CCCAACGACUGCCGAGCGAGAUUACGCUUGAGCGCCCCGCUGAGGAUGCCCACGGGCGAUUGAGGCACGG [A39G G63A], 87.1 nM.
As for CCCAACGACUGCCGAGCGAGAUUACGCUUGAGCGCCCCACAGAGGAUGCCCACGGGCGAUUGGGGCACGG [U41A], the figure is 73.7 nM; as for CCCAACGACUGCCGAGCGAGAUUACGCUUGAGCGCCCCACGGAGGAUGCCCACGGGCGAUUGGGGCACGG [U41G], 5.16 nM; as for CCCAACGACUGCCGAGCGAGAUUACGCUUGAGCGCCCCACCGAGGAUGCCCACGGGCGAUUGGGGCACGG [U41C], 68.9 nM.
On to CCCAACGACUGCCGAGCGAGAUUACGCUUGAGCGCCCCAUGGAGGAUGCCCACGGGCGAUUGGGGCACGG [C40U U41G], for which the Kd is 7.61 nM.
In the case of CCCAACGACUGCCGAGCGAGAUUACGCUUGAGCGCCCCACUGUGGAUGCCCACGGGCGAUUGGGGCACGG [A43U] it was 67 nM; in that of CCCAACGACUGCCGAGCGAGAUUACGCUUGAGCGCCCCACUGGGGAUGCCCACGGGCGAUUGGGGCACGG [A43G], 24.6 nM.
As for CCCAACGACUGCCGAGCGAGAUUACGCUUGAGCGCCCCACUGCGGAUGCCCACGGGCGAUUGGGGCACGG [A43C], the Kd is 76 nM.
Regarding CCCAACGACUGCCGAGCGAGAUUACGCUUGAGCGCCCCGCUGAGGAUGCCCACAGGCGAUUGGGGCACGG [A39G G54A], the Kd was 23.3 nM.
In the case of CCCAACGACUGCCGAGCGAGAUUACGCUUGAGCGCCCCACGGAGGAGGCCCACGGGCGAUUGGGGCACGG [U41G U47G] it was 7.59 nM.
In the case of CCCAACGACUGCCGAGCGAGAUUACGCUUGAGCGCCCCACUGGGGAUGCCCACGGGCGAUUGGGGCUCGG [A43G A67U] it was 23.5 nM; in that of CCCAACGACUGCCGAGCGAGAUUACGCUUGAGCGCCCCUCUGAGGAUGCCCACGGGCGAUUGGGGUACGG [A39U C66U], 21.2 nM; in that of CCCAACGACUGCCGAGCGAGAUUACGCUUGAGCGCCCCACCGAGGAUGCCCACAGGCGAUUGGGGCACGG [U41C G54A], 103 nM.
As for CCCAACGACUGCCGAGCGAGAUUACGCUUGAGCGCCCCACGUAGGAUGCCCACGGGCGAUUGGGGCACGG [U41G G42U], the figure is 5.09 nM; as for CCCAACGACUGCCGAGCGAGAUUACGCUUGAGCGCCCCACGAAGGAUGCCCACGGGCGAUUGGGGCACGG [U41G G42A], 23.5 nM.
Regarding CCCAACGACUGCCGAGCGAGAUUACGCUUGAGCGCCCCUCUGAGGAUGCCCACGGGCGAUAGGGGCACGG [A39U U61A], the Kd is 17.4 nM.
For the variant CCCAACGACUGCCGAGCGAGAUUACGCUUGAGCGCCCCUCAGAGGAUGCCCACGGGCGAUUGGGGCACGG [A39U U41A], the Kd was 109 nM.
As for CCCAACGACUGCCGAGCGAGAUUACGCUUGAGCGCCCCUCGGAGGAUGCCCACGGGCGAUUGGGGCACGG [A39U U41G], the dissociation constant Kd is 30.7 nM.
Regarding CCCAACGACUGCCGAGCGAGAUUACGCUUGAGCGCCCCUCUGAGGAUACCCACGGGCGAUUGGGGCACGG [A39U G48A], the Kd stood at 49 nM.
On to CCCAACGACUGCCGAGCGAGAUUACGCUUGAGCGCCCCACGGAGGAUGCUCACGGGCGAUUGGGGCACGG [U41G C50U], for which the Kd worked out at 13.8 nM.

Values taken from the RNAGym collection of RNA variant scans (doi:10.1038/nmeth.2970).
